Measurements: ChEMBL document CHEMBL1144928, “Antimalarial activity of novel 1,2,5,6-tetraoxacycloalkanes and 1,2,5-trioxacycloalkanes” (J Med Chem, 2003)

What was measured:
[1] = tested on: Mus musculus; test: Compound was tested in vitro Antimalarial activity against Plasmodium berghei in infected mice (Mus musculus) administered intraperitoneally; format: functional; settings: ip
How it was run: (§1)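 Mice infected with P. berghei NK 65 strain, in groups of five, were dosed once daily on days 0–3 with a range of concentrations in olive oil. Dosing was intraperitoneal or oral.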

[2] = tested on: Plasmodium falciparum; test: In vitro antimalarial activity against […]; format: functional, organism-based
[3] = (§2) Selectivity index was determined; format: functional
How it was run: (§3)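 Selectivity was calculated as the mean EC50 for FM3A cells divided by the mean EC50 for P. falciparum FCR-3.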

[4] = tested on: Mus musculus; test: Compound was tested in vitro Antimalarial activity against Plasmodium berghei in infected mice (Mus musculus) administered per orally; format: functional; settings: po; how it was run: as §1
[5] = tested on: Plasmodium falciparum; test: In vitro antimalarial activity against Plasmodium falciparum; format: functional, organism-based
How it was run: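 Tested against chloroquine-sensitive P. falciparum FCR-3 strain in culture. EC50 was determined by a previously reported protocol.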

[6] = tested on: FM3A; test: Compound was tested in vitro cytotoxicity against FM3A cell; format: functional, cell-based; settings: Mus musculus
How it was run: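 Cytotoxicity control used mouse mammary tumor FM3A cells in culture. The 50% inhibitory concentration (EC50) was determined by a previously reported protocol.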

[7] = as §2; format: functional; how it was run: as §3; remark: listed apart in the source

Row | Structure (SMILES) | ED50 [1] [mg/kg] | ED90 [1] [mg/kg] | EC50 [2] [µM] | Selectivity [3] | ED50 [4] [mg/kg] | ED90 [4] [mg/kg] | EC50 [5] [µM] | EC50 [6] [µM] | EC50 [7] [µM]
1 | c1ccc(C23OOC(C4CCCCC4)OOC2C2CCC3C2)cc1 (stereo unspecified) | 70 | > 100 | 0.21 | 52 |  |  |  |  | 
2 | C[C@@H]1CC[C@H]2[C@@H](C)C(=O)O[C@@H]3O[C@@]4(C)CC[C@@H]1[C@]32OO4 [ARTEMISININ] | 5.4 | 13 |  | 1000 | 32 | 89 |  |  | 
3 | CC1(CI)COC2(c3ccccc3)C3CCC(C3)C2OO1 (stereo unspecified) |  |  |  | 11 |  |  | 1 | 11 | 
4 | CC1(CI)CCOOC2(c3ccccc3)C3CCC(C3)C2OO1 (stereo unspecified) |  |  |  | 73 |  |  | 0.15 | 11 | 
5 | CC1(CI)CCOC2(c3ccccc3)C3CCC(C3)C2OO1 (stereo unspecified) |  |  |  | 3000 |  |  | 0.005 | 15 | 
6 | c1ccc(C2OOC3C4CCC(C4)C3(c3ccccc3)OO2)cc1 (stereo unspecified) |  |  |  | 9 |  |  | 1.5 | 13 | 
7 | c1ccc(C23OOCCCOOC2C2CCC3C2)cc1 (stereo unspecified) | 13 | 50 |  |  | > 100 |  | 0.19 | 45 | 237
8 | c1ccc(C23OOC4(CCCCC4)OOC2C2CCC3C2)cc1 (stereo unspecified) [TETRACYCLOALKANES] |  |  |  | 24 |  |  | 0.45 | 11 | 
9 | Fc1ccc(C2OOC3C4CCC(C4)C3(c3ccccc3)OO2)cc1 (stereo unspecified) |  |  |  | 11 |  |  | 1 | 11 | 
10 | CC1(C2OOC3C4CCC(C4)C3(c3ccccc3)OO2)CCCC1 (stereo unspecified) |  |  |  | 45 |  |  | 0.13 | 5.9 | 
